Test results: ChEMBL document CHEMBL1124186, “Synthesis and evaluation of tylosin-related macrolides modified at the aldehyde function: a new series of orally effective antibiotics” (1988)
In brackets after ≈: the same amount, converted by molar mass.

How the values were obtained:
Haemophilus influenzae = test: In vitro antimicrobial activity against Haemophilus influenzae.; assay type: functional
Staphylococcus aureus = test: In vitro antimicrobial activity against Staphylococcus aureus X1; assay type: functional
Streptococcus pyogenes [1] = test: Effective dose against Streptococcus pyogenes C203 when administered orally; assay type: functional; conditions: po
How it was run: (§1)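 Mouse protection test: infected mice were dosed twice, at 1 and 5 h postinfection, either subcutaneously or orally. […] The result is expressed as ED50 in mg/kg × 2.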

Streptococcus pyogenes [2] = test: Effective dose against Streptococcus pyogenes C203 when administered sc; assay type: functional; how it was run: as §1
Streptococcus pyogenes [3] = test: In vivo effective dose against experimental infections in rodent caused by Streptococcus pyogenes C203 when administered sc; assay type: functional
Streptococcus pneumoniae = test: In vitro antimicrobial activity against Streptococcus pneumoniae; assay type: functional
[4] = test system: Staphylococcus epidermidis; test: In vitro antimicrobial activity against Staphylococcus epidermidis EPI1; assay type: functional
Enterococcus faecium = test: In vitro antimicrobial activity against Streptococcus faecium X66; assay type: functional, streptococcus fae-cium
Streptococcus pyogenes [5] = test: In vitro antimicrobial activity against Streptococcus pyogenes C203; assay type: functional
Streptococcus pyogenes [6] = test: Antimicrobial activity against Streptococcus pyogenes C203; assay type: functional
Streptococcus pyogenes [7] = test: In vivo effective dose against experimental infections in rodent caused by Streptococcus pyogenes C203 when administered orally; assay type: functional; conditions: po

CC[C@H]1OC(=O)C[C@@H](O)[C@H](C)[C@@H](O[C@@H]2O[C@H](C)[C@@H](O)[C@H](N(C)C)[C@H]2O)[C@@H](C)C[C@@H](C)C(=O)/C=C/C(C)=C/[C@@H]1CO showed an MIC (Haemophilus influenzae) of 4 µg/mL (≈ 7.02 µM), an MIC (Staphylococcus aureus) of 4 µg/mL (≈ 7.02 µM) and an ED50 (Streptococcus pyogenes [1]) of 121 mg/kg. The ED50 (Streptococcus pyogenes [2]) was greater than 30 mg/kg, the ED50 (Streptococcus pyogenes [3]) was greater than 30 mg/kg and the MIC (Streptococcus pneumoniae) was 4 µg/mL (≈ 7.02 µM). For the same molecule, the MIC [4] was 2 µg/mL (≈ 3.51 µM), the MIC (Enterococcus faecium) was 4 µg/mL (≈ 7.02 µM) and the MIC (Streptococcus pyogenes [5]) was 4 µg/mL (≈ 7.02 µM). The MIC (Streptococcus pyogenes [6]) was 4 µg/mL (≈ 7.02 µM) and the ED50 (Streptococcus pyogenes [7]) was 121 mg/kg.
